Assay results from ChEMBL document CHEMBL3994644, “Discovery of AAT-008, a novel, potent, and selective prostaglandin EP4 receptor antagonist” (Bioorg Med Chem Lett, 2017).

Columns and labels:
[1] = biological target: T1, Prostaglandin E2 receptor EP4 subtype (Homo sapiens, UniProt P35408); experiment: Antagonist activity at human EP4 receptor expressed in HEK293 cells assessed as inhibition of PGE2-induced cAMP level by HTS assay; type: functional, cell-based; conditions: for Kb: read-out: pA2 (converted)
T1 sequence (P35408 whole entry): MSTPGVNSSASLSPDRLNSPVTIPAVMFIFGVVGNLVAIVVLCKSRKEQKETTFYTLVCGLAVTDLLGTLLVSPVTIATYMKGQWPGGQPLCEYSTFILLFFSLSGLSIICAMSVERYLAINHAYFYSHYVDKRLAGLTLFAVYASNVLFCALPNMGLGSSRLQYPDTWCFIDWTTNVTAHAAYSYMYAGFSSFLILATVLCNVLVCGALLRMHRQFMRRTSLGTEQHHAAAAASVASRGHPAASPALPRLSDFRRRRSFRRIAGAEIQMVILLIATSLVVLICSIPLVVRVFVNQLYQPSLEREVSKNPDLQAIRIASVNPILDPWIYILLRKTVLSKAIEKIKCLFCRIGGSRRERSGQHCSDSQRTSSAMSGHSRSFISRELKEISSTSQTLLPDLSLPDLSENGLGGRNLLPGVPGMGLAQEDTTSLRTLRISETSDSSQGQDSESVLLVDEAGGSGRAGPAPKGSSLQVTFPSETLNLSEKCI

[2] = biological target: T1, Prostaglandin E2 receptor EP4 subtype; experiment: Displacement of [3H]PGE from human EP4 receptor expressed in HEK293 cell membranes
Procedure, shortened: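 Membrane binding assay using [3H]PGE2 with membranes from HEK-293 cells expressing human EP4. The value is expressed as Ki.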

[3] = Apparent permeability from apical to basolateral side in human Caco2 cells; type: ADME, cell-based; conditions: Caco-2
Procedure, shortened: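 Caco-2 monolayer permeability (Papp, apical to basolateral) was measured under constant pH, with the apical side at pH 6.5 and the basolateral side at pH 7.4.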

[4] = biological target: Prostaglandin E2 receptor EP4 subtype (Mus musculus, UniProt P32240); experiment: Antagonist activity at mouse recombinant EP4 receptor assessed as inhibition of PGE2-induced cAMP level by cell based assay; type: functional; conditions: read-out: pA2 (converted)
Prostaglandin E2 receptor EP4 subtype (Mus musculus, UniProt P32240), sequence (P32240 whole entry): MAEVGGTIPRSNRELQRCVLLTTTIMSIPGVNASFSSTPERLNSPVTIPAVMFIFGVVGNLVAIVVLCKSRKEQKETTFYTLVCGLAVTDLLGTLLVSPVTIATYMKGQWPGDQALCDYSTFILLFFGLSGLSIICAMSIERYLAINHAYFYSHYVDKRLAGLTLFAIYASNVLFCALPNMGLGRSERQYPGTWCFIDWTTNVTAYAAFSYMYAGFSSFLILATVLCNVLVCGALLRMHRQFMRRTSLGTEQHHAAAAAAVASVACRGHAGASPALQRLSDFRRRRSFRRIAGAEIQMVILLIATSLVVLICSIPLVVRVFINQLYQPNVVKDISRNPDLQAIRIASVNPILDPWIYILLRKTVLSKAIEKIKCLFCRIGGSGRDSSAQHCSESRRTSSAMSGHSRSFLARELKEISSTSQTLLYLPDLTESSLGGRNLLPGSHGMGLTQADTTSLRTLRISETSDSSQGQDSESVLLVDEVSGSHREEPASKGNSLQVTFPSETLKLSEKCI
Procedure, shortened: (§1)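 Functional antagonism was measured as inhibition of PGE2-induced cAMP in cells transfected with rodent EP4 (mouse or rat). The value is expressed as pA2.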

[5] = biological target: Prostaglandin E receptor 4 (Canis lupus familiaris, UniProt Q9TU16); experiment: Antagonist activity at dog recombinant EP4 receptor
Prostaglandin E receptor 4, sequence (Q9TU16 whole entry): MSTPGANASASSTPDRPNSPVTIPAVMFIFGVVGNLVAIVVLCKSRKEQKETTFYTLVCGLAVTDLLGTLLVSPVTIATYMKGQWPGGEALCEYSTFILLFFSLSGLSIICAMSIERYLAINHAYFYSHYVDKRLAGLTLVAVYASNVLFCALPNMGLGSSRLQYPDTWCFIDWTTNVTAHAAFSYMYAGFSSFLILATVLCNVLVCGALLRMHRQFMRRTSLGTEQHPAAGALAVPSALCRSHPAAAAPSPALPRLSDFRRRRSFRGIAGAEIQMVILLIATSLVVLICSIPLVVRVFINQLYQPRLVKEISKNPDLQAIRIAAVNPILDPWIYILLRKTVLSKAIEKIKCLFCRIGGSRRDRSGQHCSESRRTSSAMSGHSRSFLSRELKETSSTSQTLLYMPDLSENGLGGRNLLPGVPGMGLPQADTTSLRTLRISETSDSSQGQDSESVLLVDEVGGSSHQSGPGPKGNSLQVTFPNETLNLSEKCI

[6] = biological target: T2, Prostaglandin E2 receptor EP4 subtype (Rattus norvegicus, UniProt P43114); experiment: Antagonist activity at rat recombinant EP4 receptor assessed as inhibition of PGE2-induced cAMP level by cell based assay; type: functional; conditions: read-out: pA2 (converted); procedure, shortened: as §1
T2 sequence (P43114 whole entry): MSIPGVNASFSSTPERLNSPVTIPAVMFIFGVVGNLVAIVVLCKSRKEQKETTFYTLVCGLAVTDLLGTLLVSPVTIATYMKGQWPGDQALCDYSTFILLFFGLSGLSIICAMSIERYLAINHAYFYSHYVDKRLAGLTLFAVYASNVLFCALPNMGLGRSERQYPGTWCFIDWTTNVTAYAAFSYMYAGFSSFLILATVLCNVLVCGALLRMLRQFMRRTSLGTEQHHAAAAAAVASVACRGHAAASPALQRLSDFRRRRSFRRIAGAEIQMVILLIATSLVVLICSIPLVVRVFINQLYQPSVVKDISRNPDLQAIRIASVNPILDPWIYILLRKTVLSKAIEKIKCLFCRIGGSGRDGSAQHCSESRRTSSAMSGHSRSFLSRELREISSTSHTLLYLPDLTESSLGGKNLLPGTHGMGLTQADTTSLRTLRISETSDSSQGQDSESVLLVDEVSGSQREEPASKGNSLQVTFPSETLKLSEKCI

[7] = biological target: T2, Prostaglandin E2 receptor EP4 subtype; experiment: Antagonist activity at rat recombinant EP4 receptor
Prostacyclin receptor = Prostacyclin receptor (Homo sapiens, UniProt P43119); experiment: Antagonist activity at human IP receptor
Prostacyclin receptor, sequence (P43119 whole entry): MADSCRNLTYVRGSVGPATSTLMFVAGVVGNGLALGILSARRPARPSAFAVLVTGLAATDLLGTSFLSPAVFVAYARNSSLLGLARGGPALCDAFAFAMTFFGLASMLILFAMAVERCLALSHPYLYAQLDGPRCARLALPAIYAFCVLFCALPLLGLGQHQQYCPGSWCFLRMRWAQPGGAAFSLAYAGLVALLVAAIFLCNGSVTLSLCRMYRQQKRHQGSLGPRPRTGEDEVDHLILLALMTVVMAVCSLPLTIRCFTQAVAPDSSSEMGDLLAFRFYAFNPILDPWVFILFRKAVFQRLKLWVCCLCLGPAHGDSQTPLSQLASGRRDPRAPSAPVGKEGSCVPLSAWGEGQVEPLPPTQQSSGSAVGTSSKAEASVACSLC

Thromboxane A2 receptor = biological target: T3, Thromboxane A2 receptor (Homo sapiens, UniProt P21731); experiment: Antagonist activity at human platelet TP receptor
T3 sequence (P21731 whole entry): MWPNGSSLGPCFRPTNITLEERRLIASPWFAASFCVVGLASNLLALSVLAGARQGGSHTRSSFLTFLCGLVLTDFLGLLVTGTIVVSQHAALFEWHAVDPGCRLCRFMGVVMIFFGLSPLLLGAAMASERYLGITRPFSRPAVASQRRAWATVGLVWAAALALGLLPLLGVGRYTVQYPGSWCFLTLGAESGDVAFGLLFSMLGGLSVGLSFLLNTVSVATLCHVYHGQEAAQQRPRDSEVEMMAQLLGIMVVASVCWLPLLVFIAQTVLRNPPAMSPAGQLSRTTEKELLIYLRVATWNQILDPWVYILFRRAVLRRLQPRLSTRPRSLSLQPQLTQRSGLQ

[8] = biological target: T4, Prostaglandin E2 receptor EP1 subtype (Homo sapiens, UniProt P34995); experiment: Antagonist activity at human EP1 receptor
T4 sequence (P34995 whole entry): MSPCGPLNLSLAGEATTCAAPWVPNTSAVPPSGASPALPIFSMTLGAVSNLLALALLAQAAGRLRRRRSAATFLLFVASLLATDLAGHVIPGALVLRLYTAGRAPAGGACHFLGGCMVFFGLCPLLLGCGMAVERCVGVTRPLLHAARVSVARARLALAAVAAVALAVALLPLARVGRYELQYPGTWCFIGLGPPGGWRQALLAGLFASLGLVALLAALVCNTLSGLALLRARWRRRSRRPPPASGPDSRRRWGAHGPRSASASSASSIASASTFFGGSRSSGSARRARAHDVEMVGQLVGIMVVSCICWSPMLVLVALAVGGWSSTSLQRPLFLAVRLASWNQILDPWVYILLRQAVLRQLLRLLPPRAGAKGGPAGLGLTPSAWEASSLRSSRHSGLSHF

[9] = biological target: Prostaglandin E2 receptor EP2 subtype (Homo sapiens, UniProt P43116); experiment: Antagonist activity at human EP2 receptor
Prostaglandin E2 receptor EP2 subtype, sequence (P43116 whole entry): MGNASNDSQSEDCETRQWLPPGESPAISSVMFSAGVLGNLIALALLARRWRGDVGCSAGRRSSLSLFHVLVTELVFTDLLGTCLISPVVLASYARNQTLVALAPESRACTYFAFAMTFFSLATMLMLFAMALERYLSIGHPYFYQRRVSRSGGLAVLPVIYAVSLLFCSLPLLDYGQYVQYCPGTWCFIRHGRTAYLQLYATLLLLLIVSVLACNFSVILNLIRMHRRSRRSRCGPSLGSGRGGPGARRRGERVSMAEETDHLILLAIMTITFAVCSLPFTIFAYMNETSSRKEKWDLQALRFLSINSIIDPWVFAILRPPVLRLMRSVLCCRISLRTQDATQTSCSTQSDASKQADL

[10] = biological target: T5, Prostaglandin E2 receptor EP3 subtype (Homo sapiens, UniProt P43115); experiment: Antagonist activity at human EP3 receptor
T5 sequence (P43115 whole entry): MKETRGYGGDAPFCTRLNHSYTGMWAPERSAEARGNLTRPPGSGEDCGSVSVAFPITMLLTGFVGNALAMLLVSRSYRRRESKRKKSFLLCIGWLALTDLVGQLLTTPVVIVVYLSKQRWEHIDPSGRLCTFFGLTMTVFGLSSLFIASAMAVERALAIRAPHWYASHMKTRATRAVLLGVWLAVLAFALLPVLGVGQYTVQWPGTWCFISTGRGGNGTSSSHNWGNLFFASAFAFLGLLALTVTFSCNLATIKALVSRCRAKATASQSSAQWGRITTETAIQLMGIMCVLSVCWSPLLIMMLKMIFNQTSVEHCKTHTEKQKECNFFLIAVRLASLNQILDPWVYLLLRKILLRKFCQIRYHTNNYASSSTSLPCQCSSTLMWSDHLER

Rattus norvegicus [11] = experiment: Analgesic activity in po dosed rat assessed as inhibition of carrageenan-induced mechanical hyperalgesia measured at 1 hr post dose; type: functional; conditions: read-out: MED
Procedure, shortened: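 Rats dosed orally. Mechanical hyperalgesia was induced with carrageenan and assessed 1 h post dose. The value is the minimum effective dose (MED, mg/kg PO).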

[12] = Antagonist activity at human DP receptor
[13] = biological target: Prostaglandin F2-alpha receptor (Homo sapiens, UniProt P43088); experiment: Antagonist activity at human FP receptor
Prostaglandin F2-alpha receptor, sequence (P43088 whole entry): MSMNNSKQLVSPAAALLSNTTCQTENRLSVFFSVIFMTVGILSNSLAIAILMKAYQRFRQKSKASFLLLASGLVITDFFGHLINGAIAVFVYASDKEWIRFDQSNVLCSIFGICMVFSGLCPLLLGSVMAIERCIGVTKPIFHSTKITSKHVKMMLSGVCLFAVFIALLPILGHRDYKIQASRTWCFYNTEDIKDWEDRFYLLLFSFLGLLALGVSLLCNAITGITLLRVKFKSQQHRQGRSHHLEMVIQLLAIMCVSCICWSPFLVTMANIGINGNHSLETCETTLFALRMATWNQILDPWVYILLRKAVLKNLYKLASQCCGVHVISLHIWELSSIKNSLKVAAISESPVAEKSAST

Rattus norvegicus [14] = experiment: Analgesic activity in po dosed rat model of chronic inflammatory pain assessed as inhibition of CFA-induced weight bearing deficit; type: functional; conditions: read-out: MED
Procedure, shortened: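 Chronic inflammatory pain was modelled in rats with CFA and read out as weight bearing deficit after oral dosing. The value is the minimum effective dose (MED, mg/kg PO).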

[15] = Half life in human liver microsomes; type: ADME, microsome
[16] = Solubility of the compound in pH 6.5 PBS; type: physicochemical

Row | SMILES | IC50 [1] | IC50 [2] | Papp A→B [3] | also measured
1 | C[C@H](NC(=O)c1cc(Cl)ccc1Oc1cccc(Cl)c1)c1ccc(C(=O)O)cc1 | 41.1 nM |  |  | 
2 | CCC(NC(=O)c1cc(F)cnc1Oc1ccc(F)cc1)c1ccc(C(=O)O)cc1 (racemic) |  | 181 nM | 20.1 ×10⁻⁶ cm/s | 
3 | CCc1nc2c(C)nc(C)cc2n1-c1ccc(CCNC(=O)NS(=O)(=O)c2ccc(C)cc2)cc1 [GRAPIPRANT] |  |  |  | Kb [4]: 7.76 nM; Ki [5]: 24 nM; Kb [6]: 6.46 nM; Ki [7]: 20 nM; Ki (Prostacyclin receptor): > 5000 nM; Ki (Thromboxane A2 receptor): > 5000 nM; Kb [1]: 4.79 nM; Ki [2]: 13 nM; Ki [8]: > 5000 nM; Ki [9]: > 5000 nM; Ki [10]: > 5000 nM; minimal effective dose (Rattus norvegicus [11]): 30 mg/kg; Ki [12]: 2930 nM; Ki [13]: > 5000 nM; minimal effective dose (Rattus norvegicus [14]): 20 mg/kg
4 | C[C@H](NC(=O)c1cc(Cl)cnc1Oc1ccccc1Cl)c1ccc(C(=O)O)cc1 | 93.5 nM |  |  | 
5 | O=C(NCc1ccc(C(=O)NS(=O)(=O)c2cccc(Cl)c2)cc1)c1cccc(OCc2nc3cc(F)ccc3s2)c1 | 302 nM |  |  | 
6 | COc1cccc(Oc2ncc(Cl)cc2C(=O)N[C@@H](C)c2ccc(C(=O)O)cc2)c1 | 340 nM |  |  | 
7 | Cc1ccc(C(=O)NCc2ccc(C(=O)O)cc2)c(Oc2ccc(F)cc2)n1 | > 5000 nM |  |  | 
8 | O=C(O)c1ccc(CNC(=O)c2cc(Cl)cnc2Oc2ccc(F)cc2)cc1 | 254 nM | 37.9 nM | 20.1 ×10⁻⁶ cm/s | IC50 [8]: > 20000 nM; IC50 [9]: 1290 nM; IC50 [10]: > 20000 nM
9 | C[C@H](NC(=O)c1cc(Cl)cnc1Oc1cc(F)cc(F)c1)c1ccc(C(=O)O)cc1 | < 50 nM |  |  | 
10 | CC(C)(NC(=O)c1cc(F)cnc1Oc1ccc(F)cc1)c1ccc(C(=O)O)cc1 |  | 545 nM | 36.3 ×10⁻⁶ cm/s | 
11 | C[C@H](NC(=O)c1cc(F)cnc1Oc1ccc(F)cc1)c1ccc(C(=O)O)cc1 | 143 nM | 28.7 nM | 30.2 ×10⁻⁶ cm/s | 
12 | O=C(O)c1ccc(CNC(=O)c2cc(F)ccc2Oc2ccc(F)cc2)cc1 | 317 nM | 124 nM | 36.3 ×10⁻⁶ cm/s | IC50 [8]: > 20000 nM; IC50 [9]: 236 nM; IC50 [10]: > 20000 nM
13 | O=C(O)c1ccc(CNC(=O)c2cccc(OCc3nc4cc(F)ccc4s3)c2)cc1 | 370 nM |  |  | half-life [15]: > 2 h; solubility [16]: > 10 µM
14 | C[C@H](NC(=O)c1cc(Cl)cnc1Oc1ccc(F)c(F)c1)c1ccc(C(=O)O)cc1 | < 50 nM |  |  | 
15 | O=C(O)c1ccc(CNC(=O)c2cc(Cl)ccc2Oc2ccc(F)cc2)cc1 | 101 nM | 21.6 nM | 51.4 ×10⁻⁶ cm/s | 
16 | C[C@H](NC(=O)c1cc(Cl)cnc1Oc1cncc(F)c1)c1ccc(C(=O)O)cc1 | 175 nM |  |  | 

Row | SMILES | IC50 [1] | IC50 [2] | Papp A→B [3] | also measured
17 | C[C@H](NC(=O)c1cc(Cl)cnc1Oc1ccccc1F)c1ccc(C(=O)O)cc1 | 61.4 nM |  |  | 
18 | Cc1cnc(Oc2ccc(F)cc2)c(C(=O)NCc2ccc(C(=O)O)cc2)c1 | 2940 nM |  |  | 
19 | C[C@H](NC(=O)c1cc(Cl)cnc1Oc1ccc(F)cc1)c1ccc(C(=O)O)cc1 | 25.9 nM | 9.68 nM | 30.3 ×10⁻⁶ cm/s | Kb [1]: 2.45 nM; half-life [15]: > 2 h; IC50 [8]: > 20000 nM; IC50 [9]: 4360 nM; IC50 [10]: > 20000 nM; minimal effective dose (Rattus norvegicus [11]): 10 mg/kg
20 | C[C@@H](NC(=O)c1cc(Cl)cnc1Oc1ccc(F)cc1)c1ccc(C(=O)O)cc1 | 1210 nM |  | 25.3 ×10⁻⁶ cm/s | 
21 | C[C@H](NC(=O)c1cc(Cl)ccc1Oc1ccc(F)cc1)c1ccc(C(=O)O)cc1 | 38.2 nM | 6.59 nM | 32.4 ×10⁻⁶ cm/s | Kb [1]: 1.78 nM; half-life [15]: > 2 h; IC50 [8]: > 20000 nM; IC50 [9]: 709 nM; IC50 [10]: > 20000 nM; minimal effective dose (Rattus norvegicus [11]): 10 mg/kg
22 | CSc1cccc(Oc2ncc(Cl)cc2C(=O)N[C@@H](C)c2ccc(C(=O)O)cc2)c1 | 400 nM |  |  | 
23 | C[C@H](NC(=O)c1cc(Cl)cnc1Oc1cncc(Cl)c1)c1ccc(C(=O)O)cc1 | 137 nM |  |  | 
24 | C[C@H](NC(=O)c1cc(Cl)cnc1Oc1cccc(C(F)(F)F)c1)c1ccc(C(=O)O)cc1 | 60.4 nM |  |  | 
25 | C[C@H](NC(=O)c1cc(Cl)cnc1Oc1cccc(OC(F)(F)F)c1)c1ccc(C(=O)O)cc1 | 1790 nM |  |  | 
26 | C[C@H](NC(=O)c1cc(Cl)cnc1Oc1ccc(Cl)cc1)c1ccc(C(=O)O)cc1 | 94.3 nM |  |  | 
27 | C[C@H](NC(=O)c1cc(Cl)cnc1Oc1cccc(Cl)c1)c1ccc(C(=O)O)cc1 | 21.8 nM | 5.02 nM |  | half-life [15]: > 2 h
28 | O=C(O)c1ccc(CNC(=O)c2cc(F)cnc2Oc2ccc(F)cc2)cc1 | 575 nM | 104 nM | 25.3 ×10⁻⁶ cm/s | half-life [15]: > 2 h; solubility [16]: > 10 µM; Ki [2]: 73 nM; IC50 [8]: > 20000 nM; IC50 [9]: > 20000 nM; IC50 [10]: > 20000 nM
29 | C[C@H](NC(=O)c1cc(Cl)cnc1Oc1cc(F)ccc1F)c1ccc(C(=O)O)cc1 | < 50 nM |  |  | 
30 | C[C@H](NC(=O)c1cc(Cl)ccc1Oc1cccc(F)c1)c1ccc(C(=O)O)cc1 | 30.6 nM | 8.76 nM | 41.9 ×10⁻⁶ cm/s | Kb [1]: 1.26 nM; half-life [15]: > 2 h; IC50 [8]: > 20000 nM; IC50 [9]: 1620 nM; IC50 [10]: > 20000 nM; minimal effective dose (Rattus norvegicus [11]): 10 mg/kg
31 | C[C@H](NC(=O)c1cc(Cl)cnc1Oc1cccc(F)c1F)c1ccc(C(=O)O)cc1 | < 50 nM |  |  | 
